Source: BindingDB's records for doi:10.1021/ml500113s (Rti International, 2014)

Molecular target: Sodium-dependent serotonin transporter (Rattus norvegicus, UniProt P31652)
Test: Inhibition of SERT-mediated serotonin uptake in rat synaptosomes
Procedure, shortened: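 Synaptosomes prepared from rat brain homogenate. Each compound was run in both the release assay and the uptake-inhibition assay to classify it as a releasing substrate or an uptake inhibitor. Dose-response curves were then completed only for the assigned activity. Values are means ± SD from N = 3 experiments, each performed in triplicate.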

Chain of Sodium-dependent serotonin transporter (P31652 whole entry): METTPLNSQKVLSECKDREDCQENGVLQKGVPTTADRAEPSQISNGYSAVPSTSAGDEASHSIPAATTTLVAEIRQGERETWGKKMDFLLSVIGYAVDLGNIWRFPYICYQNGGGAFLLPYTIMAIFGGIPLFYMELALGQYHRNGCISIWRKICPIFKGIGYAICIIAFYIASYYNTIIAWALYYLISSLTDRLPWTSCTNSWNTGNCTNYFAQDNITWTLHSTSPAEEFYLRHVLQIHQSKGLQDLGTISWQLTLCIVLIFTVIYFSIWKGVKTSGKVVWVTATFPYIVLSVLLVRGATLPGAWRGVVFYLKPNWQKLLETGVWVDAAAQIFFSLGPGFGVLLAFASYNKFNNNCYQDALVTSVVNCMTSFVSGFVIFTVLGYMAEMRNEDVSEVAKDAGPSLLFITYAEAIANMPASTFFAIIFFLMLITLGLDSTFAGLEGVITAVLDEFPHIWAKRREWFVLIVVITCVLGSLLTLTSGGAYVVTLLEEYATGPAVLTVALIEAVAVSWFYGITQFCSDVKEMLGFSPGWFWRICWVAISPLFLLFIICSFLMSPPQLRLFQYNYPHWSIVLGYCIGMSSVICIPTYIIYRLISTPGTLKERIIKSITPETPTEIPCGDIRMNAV

## CC(NC1CC1)C(=O)c1cccc(Cl)c1 (stereo unspecified) [2-(N-Cyclopropylamino)-3-chloropropiophenone]
  IC50: 3.18 µM
